Structures are written as SMILES.

This assay concerns the target T1, Thymidine kinase, cytosolic (Cricetulus griseus, UniProt P09768).
T1 sequence (P09768 whole entry): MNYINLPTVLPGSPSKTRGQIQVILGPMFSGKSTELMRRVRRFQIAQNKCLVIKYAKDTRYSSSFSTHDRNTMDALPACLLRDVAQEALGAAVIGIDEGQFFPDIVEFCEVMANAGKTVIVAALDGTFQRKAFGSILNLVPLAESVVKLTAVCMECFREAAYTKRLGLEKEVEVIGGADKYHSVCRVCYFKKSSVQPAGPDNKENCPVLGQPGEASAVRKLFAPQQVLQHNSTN
Put plainly: Competitive inhibition of thymidine kinase in BHK21 (C13) cells using thymidine as substrate assessed as formation of TMP by Lineweaver-Burk plot analysis. Summed up:
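BHK21(C13) cells sonicated in 0.05 M NaCl; 100000g supernatant stored in 50% glycerol at 4 °C. Assay in Tris-HCl 0.05 M pH 8.0, ATP 5 mM, MgCl2 2.5 mM, [14C]thymidine at four or more levels from 3.6 to 18 μM, two inhibitor levels plus a no-inhibitor control, duplicates, 10 min at 37 °C. [14C]TMP captured on DEAE-cellulose disks and counted by scintillation; Ki taken from Lineweaver-Burk plots.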
On to `Nc1cn([C@H]2C[C@H](O)[C@@H](CO)O2)c(=O)[nH]c1=O`, for which the Ki was 450 µM.
In the case of `N#Cc1cn([C@H]2C[C@H](O)[C@@H](CO)O2)c(=O)[nH]c1=O`, the inhibition constant (Ki) was determined as 220 µM.
As to `NCc1cn([C@H]2C[C@H](O)[C@@H](CO)O2)c(=O)[nH]c1=O`, the Ki was 1700 µM.
Then `CCCCCn1c(=O)c(C)cn([C@H]2C[C@H](O)[C@@H](CO)O2)c1=O`, with 72 µM; and `CC(=O)NCC(O)[C@H]1O[C@@H](n2cc(C)c(=O)[nH]c2=O)C[C@@H]1O` (stereo partly drawn), with 270 µM.
For the molecule `CCC(=O)NCC(O)[C@H]1O[C@@H](n2cc(C)c(=O)[nH]c2=O)C[C@@H]1O` (stereo partly drawn), the inhibitory constant (Ki) was 160 µM.
Consider `CCNC[C@H]1O[C@@H](n2cc(C)c(=O)[nH]c2=O)C[C@@H]1O`, for which the Ki worked out at 190 µM.
Take `CCCCNC[C@H]1O[C@@H](n2cc(C)c(=O)[nH]c2=O)C[C@@H]1O`: the Ki amounted to 270 µM.
Then `CCCCCCNC[C@H]1O[C@@H](n2cc(C)c(=O)[nH]c2=O)C[C@@H]1O`, with 180 µM.
As for `CCCCCCN(C[C@H]1O[C@@H](n2cc(C)c(=O)[nH]c2=O)C[C@@H]1O)C(C)=O`, the Ki was 4400 µM.
As for `CC(=O)NCCNC[C@H]1O[C@@H](n2cc(C)c(=O)[nH]c2=O)C[C@@H]1O`, the inhibitory constant (Ki) is 250 µM.
Then `CC(=O)N(C)CCN(C)C[C@H]1O[C@@H](n2cc(C)c(=O)[nH]c2=O)C[C@@H]1O`, with 900 µM; and `Cc1cn([C@H]2C[C@H](O)[C@@H](CSCCO)O2)c(=O)[nH]c1=O`, with 800 µM; and `Cc1cn([C@H]2C[C@H](O)[C@@H](CSCCC(=O)O)O2)c(=O)[nH]c1=O`, with 500 µM.
As for `Cc1cn([C@H]2C[C@H](O)[C@@H](CSCCCC(=O)O)O2)c(=O)[nH]c1=O`, the inhibitory constant (Ki) turned out to be 1200 µM.
For `CC(=O)N[C@H]1C[C@H](n2cc(C)c(=O)[nH]c2=O)O[C@@H]1CO`, the Ki was found to be 2500 µM.
As for `CCS[C@H]1C[C@H](n2cc(C)c(=O)[nH]c2=O)O[C@@H]1CO`, the inhibition constant (Ki) amounted to 12 µM.
As to `CC(=O)NC[C@H]1O[C@@H](n2cc(C)c(=O)[nH]c2=O)C[C@@H]1O` [N-[(2R,5R)-3-Hydroxy-5-(5-methyl-2,4-dioxo-3,4-dihydro-2H-pyrimidin-1-yl)-tetrahydro-furan-2-ylmethyl]-acetamide], the Ki was 6500 µM.

By Ki is commonly meant the dissociation constant of the complex between target and ligand, obtained from inhibition or displacement.

The values are drawn from BindingDB's records for doi:10.1021/jm00192a005 (1979).
